Values after ≈ are worked out from the molar mass of the structure shown.
Experiments:
Format in all cases: functional
[1] = test system: Mycobacterium tuberculosis; test: Antimycobacterial activity against Mycobacterium tuberculosis H37Rv after 2 to 3 weeks by broth microdilution assay
Procedure, shortened: (§1)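 M. tuberculosis H37Rv in broth microdilution. Compounds were first screened at one fixed concentration in triplicate, and actives went on to MIC determination. Plates were incubated 2–3 weeks at 37 °C in a CO₂ incubator. MIC was read visually as the absence of growth turbidity.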

[2] = test system: Mycobacterium tuberculosis; test: Bactericidal activity against Mycobacterium tuberculosis H37Rv after 20 days; details: 480 h
Procedure, shortened: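 After the microdilution MIC run, 0.02 mL of H37Rv suspension from wells at MIC and higher concentrations was plated on 7H10 agar (7H11 also named). Viable counts were taken after 20 days at 37 °C. MBC is the lowest concentration that cut viable counts by at least 99% versus compound-free wells.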

[3] = test system: Mycobacterium tuberculosis; test: Antimycobacterial activity against Mycobacterium tuberculosis; procedure, shortened: as §1

O=C(CSc1nc2ccccc2s1)NCc1ccc(F)cc1
MIC [1]: < 128 µg/mL

O=[N+]([O-])c1cccc(-n2cc(CSc3nc4ccccc4s3)nn2)c1
MIC [1]: 8 µg/mL (≈ 21.7 µM)
MBC [2]: 64 µg/mL (≈ 173 µM)

CCOc1ccc(-n2cc(CSc3nc4ccccc4s3)nn2)cc1
MIC [1]: < 128 µg/mL

O=C(CSc1nc2ccccc2s1)N1CCCC1
MIC [1]: < 128 µg/mL

O=C(C(=O)N1CCCC1)c1c[nH]c2ccccc12
MIC [1]: < 128 µg/mL

Clc1cccc(-n2cc(CSc3nc4ccccc4s3)nn2)c1
MIC [1]: 8 µg/mL (≈ 22.3 µM)
MBC [2]: > 64 µg/mL

NNC(=O)c1ccncc1 [ISONIAZID]
MIC [1]: 0.125 µg/mL (≈ 0.911 µM)

c1ccc(-n2cc(CSc3nc4ccccc4s3)nn2)cc1
MIC [1]: < 128 µg/mL

CC1COC2(CCN(c3nc(=O)c4cc(C(F)(F)F)cc([N+](=O)[O-])c4s3)CC2)O1 (stereo not drawn)
MIC [3]: 1 ng/mL (≈ 0.00232 µM)

O=C(NNC(=O)c1ccncc1)C(=O)c1c[nH]c2ccccc12
MIC [1]: 64 µg/mL (≈ 208 µM)

CN1CCN(C(=O)CSc2nc3ccccc3s2)CC1
MIC [1]: < 128 µg/mL

O=C(CSc1nc2ccccc2s1)N1CCCCC1
MIC [1]: < 128 µg/mL

O=C(CSc1nc2ccccc2s1)NN1CCOCC1
MIC [1]: < 128 µg/mL

O=C(CSc1nc2ccccc2s1)NNC(=O)c1ccncc1
MIC [1]: < 128 µg/mL

O=[N+]([O-])c1ccc(-n2cc(CSc3nc4ccccc4s3)nn2)cc1
MIC [1]: 8 µg/mL (≈ 21.7 µM)
MBC [2]: 32 µg/mL (≈ 86.6 µM)

O=C(C(=O)N1CCOCC1)c1c[nH]c2ccccc12
MIC [1]: < 128 µg/mL

Clc1ccccc1-n1cc(CSc2nc3ccccc3s2)nn1
MIC [1]: 16 µg/mL (≈ 44.6 µM)

O=C(CSc1nc2ccccc2s1)Nc1ccc(Br)cc1
MIC [1]: < 128 µg/mL

O=C(CSc1nc2ccccc2s1)N1CCSCC1
MIC [1]: 64 µg/mL (≈ 206 µM)

Brc1ccc(-n2cc(CSc3nc4ccccc4s3)nn2)cc1
MIC [1]: 16 µg/mL (≈ 39.7 µM)

Clc1ccc(-n2cc(CSc3nc4ccccc4s3)nn2)cc1
MIC [1]: < 128 µg/mL

CO[C@H]1/C=C/O[C@@]2(C)Oc3c(C)c(O)c4c(O)c(c(/C=N/N5CCN(C)CC5)c(O)c4c3C2=O)NC(=O)/C(C)=C\C=C\[C@H](C)[C@H](O)[C@@H](C)[C@@H](O)[C@@H](C)[C@H](OC(C)=O)[C@@H]1C [RIFAMPIN]
MIC [1]: 0.06 µg/mL (≈ 0.0729 µM)

Fc1ccc(-n2cc(CSc3nc4ccccc4s3)nn2)cc1
MIC [1]: < 128 µg/mL

O=C(C(=O)N1CCCCC1)c1c[nH]c2ccccc12
MIC [1]: < 128 µg/mL

c1cncc(-n2cc(CSc3nc4ccccc4s3)nn2)c1
MIC [1]: 16 µg/mL (≈ 49.2 µM)

CC1(C)O[C@H]2OC(Cn3cc(CSc4nc5ccccc5s4)nn3)[C@@H]3OC(C)(C)O[C@@H]3[C@@H]2O1 (stereo partly drawn)
MIC [1]: 8 µg/mL (≈ 16.3 µM)
MBC [2]: 32 µg/mL (≈ 65.2 µM)

CC1(C)OCC(Cn2cc(CSc3nc4ccccc4s3)nn2)O1 (stereo not drawn)
MIC [1]: < 128 µg/mL

O=C(CSc1nc2ccccc2s1)N1CCOCC1
MIC [1]: < 128 µg/mL

CN1CCN(C(=O)C(=O)c2c[nH]c3ccccc23)CC1
MIC [1]: < 128 µg/mL

O=C(NN1CCOCC1)C(=O)c1c[nH]c2ccccc12
MIC [1]: < 128 µg/mL

Cc1ccccc1-n1cc(CSc2nc3ccccc3s2)nn1
MIC [1]: < 128 µg/mL

O=C(C(=O)N1CCSCC1)c1c[nH]c2ccccc12
MIC [1]: < 128 µg/mL

O=C(CSc1nc2ccccc2s1)Nc1ccc(F)cc1
MIC [1]: 64 µg/mL (≈ 201 µM)

O=C(CSc1nc2ccccc2s1)Nc1ccccn1
MIC [1]: 64 µg/mL (≈ 212 µM)

Reference: ChEMBL document CHEMBL3124865, “Sulfur rich 2-mercaptobenzothiazole and 1,2,3-triazole conjugates as novel antitubercular agents” (2014)
